Reference: ChEMBL document CHEMBL1932977, “Synthesis of pyrazolo[3,4-b]pyridines under microwave irradiation in multi-component reactions and their antitumor and antimicrobial activities - Part 1” (Eur J Med Chem, 2012)
Values after ≈ are worked out from the molar mass of the structure shown. Active and inactive are the calls of the source. No cut-off for these calls is given here.

Columns and labels:
[1] = tested on: Bacillus; assay: Antibacterial activity against Bacillus at 10 mg/ml after 24 hrs by cut-plug method; format: functional
Summary of the method: (§1)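 Cut-plug agar diffusion. Bacteria grown on nutrient agar and fungi on Sabouraud agar slopes, strains from a university culture collection. Plates seeded with 1 ml of diluted inoculum (10⁷ CFU/ml) spread after solidification. Wells cut and filled with compound in DMSO at 10 mg/ml. Plates incubated at 30 °C for 24 h, then inhibition-zone diameters (mm) measured.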

[2] = tested on: HepG2; assay: Cytotoxicity against human HepG2 by sulforhodamie B colorimetric assay; format: functional, cell-based
Summary of the method: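 HEPG2 human liver cancer cells, compound-treated against untreated control. Read by SRB: TCA-fixed cultures stained 30 min with 0.4% w/v SRB in 1% acetic acid, bound dye extracted with 10 mM Tris, optical density read on a plate reader. Surviving fraction as percent growth. IC50 estimated by probit regression.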

[3] = tested on: Enterobacter cloacae; assay: Antibacterial activity against Enterobacter cloacae at 10 mg/ml after 24 hrs by cut-plug method; format: functional; summary of the method: as §1
[4] = tested on: Fusarium oxysporum; assay: Antifungal activity against Fusarium oxysporum at 10 mg/ml after 24 hrs by cut-plug method; format: functional; summary of the method: as §1
[5] = tested on: Penicillium expansum; assay: Antifungal activity against Penicillium expansum at 10 mg/ml after 24 hrs by cut-plug method; format: functional; summary of the method: as §1
[6] = tested on: Escherichia coli; assay: Antibacterial activity against Escherichia coli at 10 mg/ml after 24 hrs by cut-plug method; format: functional; summary of the method: as §1
[7] = tested on: Serratia; assay: Antibacterial activity against Serratia at 10 mg/ml after 24 hrs by cut-plug method; format: functional; summary of the method: as §1
[8] = Homo sapiens, HepG2, read-out: IC50

Row | Structure (SMILES) | diameter of the inhibition zone (DIZ) [1] | IC50 [2, 8] | diameter of the inhibition zone (DIZ) [3] | diameter of the inhibition zone (DIZ) [4] | diameter of the inhibition zone (DIZ) [5] | diameter of the inhibition zone (DIZ) [6] | diameter of the inhibition zone (DIZ) [7] | IC50 ([2]; hepg2)
1 | COc1ccc(-c2c(C#N)c(-c3ccc(C)cc3)nc3c2c(-c2cccnc2)nn3-c2ccccc2)cc1 | inactive | 4.34 µg/mL (≈ 8.79 µM) | inactive | inactive | inactive | – | – | –
2 | O=C(O)c1cc(-c2ccc(O)cc2)c2c(-c3cccnc3)nn(-c3ccccc3)c2n1 | inactive | – | inactive | – | inactive | inactive | – | –
3 | O=C(O)c1cc(-c2ccc(Br)cc2)c2c(-c3cccnc3)nn(-c3ccccc3)c2n1 | inactive | – | inactive | inactive | inactive | inactive | – | –
4 | COc1ccc(-c2c(C#N)c(-c3cccnc3)nc3c2c(-c2cccnc2)nn3-c2ccccc2)cc1 | – | 3.73 µg/mL (≈ 7.76 µM) | inactive | inactive | inactive | inactive | inactive | –
5 | COc1cccc2c1C(=O)c1c(O)c3c(c(O)c1C2=O)C[C@@](O)(C(=O)CO)C[C@@H]3O[C@H]1C[C@H](N)[C@H](O)[C@H](C)O1 [DOXORUBICIN] | – | 3.73 µg/mL (≈ 6.86 µM) | – | – | – | – | – | –
6 | COc1ccc(-c2c(C#N)c(-c3ccc(Cl)cc3)nc3c2c(-c2cccnc2)nn3-c2ccccc2)cc1 | inactive | 4 µg/mL (≈ 7.78 µM) | inactive | inactive | inactive | inactive | inactive | –
7 | COc1ccc(-c2c(C#N)c(-c3ccc(F)cc3)nc3c2c(-c2cccnc2)nn3-c2ccccc2)cc1 | inactive | 3.43 µg/mL (≈ 6.89 µM) | inactive | inactive | inactive | inactive | – | –
8 | COc1ccc(-c2cc(C(=O)O)nc3c2c(-c2cccnc2)nn3-c2ccccc2)cc1 | – | – | – | – | inactive | – | – | –
9 | CCN(CC)c1ccc(-c2cc(C(=O)O)nc3c2c(-c2cccnc2)nn3-c2ccccc2)cc1 | inactive | – | inactive | – | inactive | inactive | inactive | –
10 | COc1ccc(-c2c(C#N)c(-c3ccc([N+](=O)[O-])cc3)nc3c2c(-c2cccnc2)nn3-c2ccccc2)cc1 | inactive | 13.5 µg/mL (≈ 25.7 µM) | inactive | inactive | – | – | inactive | –
11 | O=C(O)c1cc(-c2ccccc2)c2c(-c3cccnc3)nn(-c3ccccc3)c2n1 | inactive | – | inactive | inactive | inactive | inactive | – | –
12 | CN(C)c1ccc(-c2cc(C(=O)O)nc3c2c(-c2cccnc2)nn3-c2ccccc2)cc1 | inactive | – | – | – | inactive | inactive | – | –
13 | COc1ccc(-c2c(C#N)c(-c3ccccc3)nc3c2c(-c2cccnc2)nn3-c2ccccc2)cc1 | inactive | – | inactive | inactive | inactive | inactive | inactive | Not Active
